Results from ChEMBL document CHEMBL2385064, “Selective CB2 agonists with anti-pruritic activity: discovery of potent and orally available bicyclic 2-pyridones” (Bioorg Med Chem, 2013).
Activity calls are given as the source filed them. The rule behind the calls is not given here.

Columns and labels:
Homo sapiens = species: Homo sapiens; assay: Selectivity ratio of Ki for human CB1 receptor to Ki for human CB2 receptor
Cannabinoid receptor 2 [1] = target: T1, Cannabinoid receptor 2 (Homo sapiens, UniProt P34972); assay: Displacement of [3H]-CP-55,940 from human CB2 receptor expressed in CHO cell membranes
T1 sequence (P34972 whole entry): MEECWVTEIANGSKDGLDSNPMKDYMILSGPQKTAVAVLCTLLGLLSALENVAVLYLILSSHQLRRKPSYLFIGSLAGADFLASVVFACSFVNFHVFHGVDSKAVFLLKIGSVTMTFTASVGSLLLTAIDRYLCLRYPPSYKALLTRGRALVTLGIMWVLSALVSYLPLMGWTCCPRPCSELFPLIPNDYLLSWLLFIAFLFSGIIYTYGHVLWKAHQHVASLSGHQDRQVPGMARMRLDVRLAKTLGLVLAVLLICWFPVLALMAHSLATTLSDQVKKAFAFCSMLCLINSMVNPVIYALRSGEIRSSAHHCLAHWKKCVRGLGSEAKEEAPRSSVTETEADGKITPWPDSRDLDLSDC
Procedure, shortened: (§1)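 Competition binding against [3H]-CP-55,940 on membranes from CHO cells stably expressing recombinant human CB1 or CB2. Between-day coefficient of variation is 0.24 for CB1 and 0.53 for CB2.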

Cannabinoid receptor 1 = Cannabinoid receptor 1 (Homo sapiens, UniProt P21554); assay: Displacement of [3H]-CP-55,940 from human CB1 receptor expressed in CHO cell membranes; procedure, shortened: as §1
Chain of Cannabinoid receptor 1 (P21554 whole entry): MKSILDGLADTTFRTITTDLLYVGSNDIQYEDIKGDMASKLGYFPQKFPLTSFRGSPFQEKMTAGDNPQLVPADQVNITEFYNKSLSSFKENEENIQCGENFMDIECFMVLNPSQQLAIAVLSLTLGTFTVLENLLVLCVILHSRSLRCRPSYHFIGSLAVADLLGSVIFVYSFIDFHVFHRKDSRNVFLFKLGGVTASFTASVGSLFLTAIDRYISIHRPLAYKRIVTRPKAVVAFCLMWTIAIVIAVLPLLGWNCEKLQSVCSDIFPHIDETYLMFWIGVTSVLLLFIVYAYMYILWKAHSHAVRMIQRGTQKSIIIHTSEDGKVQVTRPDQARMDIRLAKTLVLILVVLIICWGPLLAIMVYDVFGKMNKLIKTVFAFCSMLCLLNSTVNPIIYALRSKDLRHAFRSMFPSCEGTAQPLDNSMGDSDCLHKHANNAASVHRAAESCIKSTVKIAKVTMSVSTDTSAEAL

Cannabinoid receptor 2 [2] = target: T1, Cannabinoid receptor 2; assay: Agonist activity at human CB2 receptor expressed in CHO cells assessed as inhibition of forskolin-induced cAMP production at 2 uM relative to control; type: functional, cell-based
Procedure, shortened: (§2)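 Forskolin-induced cAMP production measured in human CB2-expressing CHO cells. Emax is the maximum inhibition rate of cAMP production at the indicated concentration.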

Cannabinoid receptor 2 [3] = target: T1, Cannabinoid receptor 2; assay: Agonist activity at human CB2 receptor expressed in CHO cells assessed as inhibition of forskolin-induced cAMP production; type: functional, cell-based
Procedure, shortened: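 Functional readout is inhibition of forskolin-evoked cAMP accumulation in CHO cells expressing human CB2. IC50 determined from more than four duplicate assay points. Between-day coefficient of variation is 0.63.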

Mus musculus [4] = assay: Antipruritic activity in ICR mouse assessed as inhibition of compound 48/80-induced scratching-behavior at 100 mg/kg, po administered once before challenge relative to control; type: functional
Procedure, shortened: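 Female ICR mice had their backs clipped. Compound was given orally once (n = 6) in sesame oil or 0.5% methylcellulose. Scratching bouts at the site by hind paws were counted for 30 min. Result compared with the vehicle group by Dunnett's t-test (p<0.05).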

[5] = Volume of distribution at steady state in mouse at 2 mg/kg, iv; type: ADME, organism-based; parameters: dose 2 mg/kg, route intravenous; conditions: in vivo, read-out: Vdss
Cannabinoid receptor 2 [6] = target: T1, Cannabinoid receptor 2; assay: Agonist activity at human CB2 receptor expressed in CHO cells assessed as inhibition of forskolin-induced cAMP production at 0.2 uM relative to control; type: functional, cell-based; procedure, shortened: as §2
[7] = Half life in mouse at 2 mg/kg, iv; type: ADME, organism-based; parameters: dose 2 mg/kg, route intravenous; conditions: in vivo
[8] = target: Cannabinoid receptor 2 (Mus musculus) (UniProt P47936); assay: Displacement of [3H]-CP-55,940 from mouse spleen CB2 receptor expressed in CHO cell membranes
Chain of Cannabinoid receptor 2 (Mus musculus) (P47936 whole entry): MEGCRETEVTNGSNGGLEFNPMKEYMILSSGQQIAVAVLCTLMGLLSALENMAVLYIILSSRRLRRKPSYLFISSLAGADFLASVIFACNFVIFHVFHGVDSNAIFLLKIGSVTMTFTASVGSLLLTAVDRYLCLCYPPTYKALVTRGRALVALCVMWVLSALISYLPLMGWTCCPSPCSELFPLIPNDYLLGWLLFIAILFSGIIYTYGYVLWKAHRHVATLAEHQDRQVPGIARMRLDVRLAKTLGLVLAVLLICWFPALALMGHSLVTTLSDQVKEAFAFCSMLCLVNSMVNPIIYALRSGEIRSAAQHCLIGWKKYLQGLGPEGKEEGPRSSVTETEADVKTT

Mus musculus [9] = assay: Toxicity in po dosed ICR mouse assessed as decrease in locomotor activity at 100 mg/kg, po; type: organism-based; parameters: dose 100 mg/kg, route oral; conditions: in vivo
Mus musculus [10] = assay: Oral bioavailability in mouse at 30 mg/kg; type: ADME, organism-based; conditions: in vivo
[11] = Cmax in mouse at 30 mg/kg, po; type: ADME, organism-based; parameters: dose 30 mg/kg, route oral; conditions: in vivo
Mus musculus [12] = assay: AUC in mouse at 30 mg/kg, po; type: ADME, organism-based, Plasma; parameters: dose 30 mg/kg, route oral; conditions: in vivo
[13] = Total plasma clearance in mouse at 1 mg/kg, iv; type: ADME, organism-based; parameters: dose 1 mg/kg, route intravenous
[14] = Volume of distribution at steady state in mouse at 1 mg/kg, iv; type: ADME, organism-based; parameters: dose 1 mg/kg, route intravenous; conditions: in vivo, read-out: Vdss
[15] = Half life in mouse at 1 mg/kg, iv; type: ADME, organism-based; parameters: dose 1 mg/kg, route intravenous; conditions: in vivo
Cannabinoid receptor 2 [16] = target: T1, Cannabinoid receptor 2; assay: Agonist activity at human CB2 receptor expressed in CHO cells assessed as inhibition of forskolin-induced cAMP production at 0.02 uM relative to control; type: functional, cell-based; procedure, shortened: as §2

For `CCCCn1c(CC)c(C)cc(C(=O)NCc2ccccc2)c1=O`, the Ratio Ki (Homo sapiens) was 16, the Ki (Cannabinoid receptor 2 [1]) was 20 nM and the Ki (Cannabinoid receptor 1) was 322 nM.
Work on `CCCCn1c2c(cc(C(=O)NC(C)C)c1=O)CCCCCC2` yielded an Emax (Cannabinoid receptor 2 [2]) of 92%, a Ratio Ki (Homo sapiens) of 148 and a Ki (Cannabinoid receptor 2 [1]) of 4 nM. The IC50 (Cannabinoid receptor 2 [3]) was 2.5 nM and the Ki (Cannabinoid receptor 1) was 591 nM.
`CCCCn1c2c(cc(C(=O)NCc3ccccc3)c1=O)CCCCCC2` showed an inhibition in vivo at 100 mg/kg (Mus musculus [4]) of 81%, a Vd [5] of 2.29 L/kg and an Emax (Cannabinoid receptor 2 [6]) of 100%. The Ratio Ki (Homo sapiens) was 593, the half-life [7] was 16.8 min and the Activity [8] was “Active”. For the same compound, the Activity (Mus musculus [9]) was “Non-toxic”, the F (Mus musculus [10]) was 25% and the Cmax [11] was 168 ng/mL. It also gave an AUC (Mus musculus [12]) of 390 ng·h/mL.
With `CCCCn1c(C)c(C)cc(NS(=O)(=O)c2ccccc2)c1=O` the Ki (Cannabinoid receptor 2 [1]) was over 5000 nM.
In the case of `CCCCn1c2c(cc(C(=O)NC3CCN(C)CC3)c1=O)CCCCCC2`, the Ki (Cannabinoid receptor 2 [1]) is reported as 147 nM.
With `CCCCn1c2c(cc(C(=O)NC(C)(C)c3ccccc3)c1=O)CCCCCC2` the IC50 (Cannabinoid receptor 2 [3]) was 0.2 nM.
`O=C(NCc1ccccc1)c1cc2c(n(CCCN3CCOCC3)c1=O)CCCCCC2` gave a Ki (Cannabinoid receptor 2 [1]) of 209 nM.
In the case of `CCCCn1c2c(cc(C(=O)NCc3ccccc3)c1=O)CCCC2`, the Emax (Cannabinoid receptor 2 [2]) is reported as 76%, the Ratio Ki (Homo sapiens) is reported as 44 and the Ki (Cannabinoid receptor 2 [1]) is reported as 17 nM. The IC50 (Cannabinoid receptor 2 [3]) was 17 nM and the Ki (Cannabinoid receptor 1) was 746 nM.
In the case of `CCCCn1c2c(cc(C(=O)NCc3ccccc3)c1=O)CCC2`, the Emax (Cannabinoid receptor 2 [2]) is reported as 83%, the Ratio Ki (Homo sapiens) is reported as 8.9 and the Ki (Cannabinoid receptor 2 [1]) is reported as 16 nM. The Ki (Cannabinoid receptor 1) was 143 nM.
For `CCCCn1c2c(cc(C(=O)NCc3ccccc3)c1=O)COCC2`, the Ki (Cannabinoid receptor 2 [1]) was 204 nM.
With `CCCCn1c2c(cc(C(N)=O)c1=O)CCCCCC2` the Ratio Ki (Homo sapiens) was over 125, the Ki (Cannabinoid receptor 2 [1]) was 40 nM and the Ki (Cannabinoid receptor 1) was over 5000 nM.
`CCCCn1c(C)c(C)cc(NC(=O)Nc2ccccc2)c1=O` gave a Ki (Cannabinoid receptor 2 [1]) of over 5000 nM.
Compound `CCCCn1c(C)c(C)cc(C(=O)NCc2ccccc2)c1=O` has a Ki (Cannabinoid receptor 2 [1]) of 66 nM and a Ki (Cannabinoid receptor 1) of 606 nM.
`CCCCn1c2c(cc(C(=O)NCCc3ccccc3)c1=O)CCCCCC2` showed an Emax (Cannabinoid receptor 2 [6]) of 98% and a Ratio Ki (Homo sapiens) of 568.
In the case of `CC(C)CCn1c2c(cc(C(=O)NCc3ccccc3)c1=O)CCCCCC2`, the Ratio Ki (Homo sapiens) is reported as 10, the Ki (Cannabinoid receptor 2 [1]) is reported as 0.9 nM and the Ki (Cannabinoid receptor 1) is reported as 9 nM.
Work on `CCCCn1c2c(cc(C(=O)NC3CCCCC3)c1=O)CCCCCC2` yielded a clearance [13] of 35 mL/min/kg, a Vd [14] of 0.89 L/kg and a half-life [15] of 18 min. The Emax (Cannabinoid receptor 2 [16]) was 98%, the Ratio Ki (Homo sapiens) was 95 and the Activity [8] was “Active”. It also gave an IC50 (Cannabinoid receptor 2 [3]) of under 0.2 nM.
